Laboratory results published in ChEMBL document CHEMBL1123105, “New bidentates as full inhibitors of enkephalin-degrading enzymes: synthesis and analgesic properties” (J Med Chem, 1985).

molecular target: not listed separately; test: Inhibitory activity against rat brain Dipeptidyl aminopeptidase using 10 nM of [3H]Leu-enkephalin as substrate
Procedure, shortened: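 Membrane-bound dipeptidylaminopeptidase purified from rat brain and aminopeptidase M purified from rabbit kidney were each preincubated 15 min at 25 °C with or without increasing inhibitor concentrations in 50 mM Tris-HCl, pH 7.4. […] The reaction was stopped with HCl after 30 min, and tritiated metabolites were separated on polystyrene beads. IC50 came from log probit analysis of five inhibitor concentrations; mean ± SEM.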

Row | Structure (SMILES) | IC50
1 | O=C(O)CNC(=O)C(CC(=O)NO)Cc1ccccc1 (stereo unspecified) | 21 nM
2 | O=CN(O)C(Cc1ccccc1)C(=O)NCC(=O)O (stereo unspecified) | 232000 nM
3 | O=CN(O)CC(Cc1ccccc1)C(=O)NCC(=O)O (stereo unspecified) | 305 nM

Continued, values first:

Row | IC50 | Structure (SMILES)
4 | 2.1 nM | CC(NC(=O)C(CC(=O)NO)Cc1ccccc1)C(=O)O (stereo unspecified)
5 | 3500 nM | O=C(O)CNC(=O)C(Cc1ccccc1)C(=O)NO (stereo unspecified)

molecular target: T1, Neprilysin (Rattus norvegicus, UniProt P07861); test: In vitro inhibition of enkephalinase purified from […].
T1 sequence (P07861 whole entry): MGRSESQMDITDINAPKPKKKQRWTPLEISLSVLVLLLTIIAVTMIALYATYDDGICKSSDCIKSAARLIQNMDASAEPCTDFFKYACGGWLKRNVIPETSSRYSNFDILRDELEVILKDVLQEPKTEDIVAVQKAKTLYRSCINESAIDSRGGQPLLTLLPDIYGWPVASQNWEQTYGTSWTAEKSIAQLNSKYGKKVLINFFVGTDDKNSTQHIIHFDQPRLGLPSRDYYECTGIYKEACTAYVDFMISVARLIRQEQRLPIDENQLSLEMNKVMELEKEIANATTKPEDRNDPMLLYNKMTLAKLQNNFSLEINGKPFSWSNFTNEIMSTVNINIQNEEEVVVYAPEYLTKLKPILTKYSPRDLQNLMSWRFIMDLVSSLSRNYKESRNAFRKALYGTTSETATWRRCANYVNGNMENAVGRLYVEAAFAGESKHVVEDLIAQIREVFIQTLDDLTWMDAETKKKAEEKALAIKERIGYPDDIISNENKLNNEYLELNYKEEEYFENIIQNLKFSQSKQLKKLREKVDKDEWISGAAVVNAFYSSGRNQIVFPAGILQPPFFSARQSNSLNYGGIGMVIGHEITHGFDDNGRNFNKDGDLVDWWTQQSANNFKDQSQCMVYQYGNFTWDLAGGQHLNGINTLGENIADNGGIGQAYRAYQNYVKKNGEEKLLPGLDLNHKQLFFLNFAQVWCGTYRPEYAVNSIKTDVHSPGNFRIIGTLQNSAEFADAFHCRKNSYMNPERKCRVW
Procedure, shortened: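 Enkephalinase purified from kidney (0.9 ± 0.2 pmol/100 µL final) was preincubated 15 min at 25 °C with or without increasing inhibitor concentrations in 50 mM Tris-HCl, pH 7.4. Tritiated metabolites were separated on polystyrene beads. IC50 came from log probit analysis of five inhibitor concentrations; mean ± SEM of five independent experiments.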

Row | Structure (SMILES) | IC50
6 | O=C(O)CNC(=O)C(Cc1ccccc1)C(=O)O (stereo unspecified) | 700 nM
7 | O=CN(O)C(Cc1ccccc1)C(=O)NCC(=O)O (stereo unspecified) | 1500 nM
8 | CC(C)CCNC(=O)CNC(=O)C(Cc1ccccc1)C(=O)NO (stereo unspecified) | 850 nM
9 | O=C(O)CNC(=O)C(CC(=O)O)Cc1ccccc1 (stereo unspecified) | 800 nM
10 | COC(=O)CNC(=O)C(Cc1ccccc1)CN(O)C=O (stereo unspecified) | 350 nM
11 | O=CN(O)CC(Cc1ccccc1)C(=O)NCC(=O)O (stereo unspecified) | 10 nM

The next lines start with the values.

Row | IC50 | Structure (SMILES)
12 | 1 nM | COC(=O)CNC(=O)C(Cc1ccccc1)C(=O)NO (stereo unspecified)
13 | > 1 nM | O=C(O)CNC(=O)C(CNO)Cc1ccccc1 (stereo unspecified)
14 | 2 nM | CC(NC(=O)C(CC(=O)NO)Cc1ccccc1)C(=O)O (stereo unspecified)
15 | 800 nM | CC(C)CCNC(=O)CNC(=O)C(Cc1ccccc1)CN(O)C=O (stereo unspecified)
16 | 30 nM | CC(C)CCNC(=O)CNC(=O)C(Cc1ccccc1)N(O)C=O (stereo unspecified)
17 | 1200 nM | O=CN(O)CC(Cc1ccccc1)C(=O)NCC(=O)NCc1ccccc1 (stereo unspecified)
18 | 600 nM | CC(C)CCNC(=O)CNC(=O)C(CC(=O)NO)Cc1ccccc1 (stereo unspecified)
19 | 750 nM | O=C(CNC(=O)C(Cc1ccccc1)C(=O)NO)NCc1ccccc1 (stereo unspecified)

molecular target: T1, Neprilysin; test: 50% inhibitory activity against enkephalinase purified from rabbit kidney with [3H]D-Ala2-Leu-enkephalin (20 nM) as substrate.

Row | IC50 | Structure (SMILES)
20 | 1.8 nM | C[C@H](NC(=O)[C@H](CC(=O)NO)Cc1ccccc1)C(=O)O
21 | 1.7 nM | C[C@H](NC(=O)[C@@H](CC(=O)NO)Cc1ccccc1)C(=O)O (racemic) [KELATORPHAN]
